Reference: ChEMBL document CHEMBL1155459, “On-bead screening of a combinatorial fumaric acid derived peptide library yields antiplasmodial cysteine protease inhibitors with unusual peptide sequences” (J Med Chem, 2009)
Peptide text beside a SMILES is read from it.

Columns and labels:
[1] = Inhibition of Plasmodium falciparum falcipain-2 after 12 hrs by fluorescence spectroscopy-based on-bead assay; parameters: concentration or dose not given beside the values; settings: concentration not given here
How it was run: (§1)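 Library members on resin (PEGA, theoretical loading 0.40 mmol/g; added as DMSO suspension, 0.64 mM final inhibitor) preincubated with enzyme 12 h, then Cbz-Phe-Arg-AMC 40 μM added; AMC release followed by fluorescence (ex 380/em 460 nm). Kinetics compared with inhibitor-free amino-PEGA resin.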

[2] = target: Rhodesain (Trypanosoma brucei rhodesiense) (UniProt Q95PM0); test: Inhibition of Trypanosoma brucei rhodesiense rhodesain after 12 hrs by fluorescence spectroscopy-based on-bead assay; parameters: concentration or dose not given beside the values; settings: concentration not given here; how it was run: as §1
Chain of Rhodesain (Trypanosoma brucei rhodesiense) (Q95PM0 1-450): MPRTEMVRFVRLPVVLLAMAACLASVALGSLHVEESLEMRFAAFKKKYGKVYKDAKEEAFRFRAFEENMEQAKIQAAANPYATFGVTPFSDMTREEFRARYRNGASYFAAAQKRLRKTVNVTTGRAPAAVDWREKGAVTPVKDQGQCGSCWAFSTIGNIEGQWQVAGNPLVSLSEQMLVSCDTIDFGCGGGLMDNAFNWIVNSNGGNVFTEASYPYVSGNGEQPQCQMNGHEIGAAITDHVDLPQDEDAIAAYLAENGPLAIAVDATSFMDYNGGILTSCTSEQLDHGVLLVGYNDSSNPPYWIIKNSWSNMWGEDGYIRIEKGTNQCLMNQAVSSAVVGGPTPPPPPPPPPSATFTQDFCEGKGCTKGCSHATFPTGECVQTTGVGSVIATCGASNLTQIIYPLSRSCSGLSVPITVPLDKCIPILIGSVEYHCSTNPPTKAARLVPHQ

SMILES	inhibition [1]	inhibition [2]
CC(C)[C@H](NC(=O)[C@H](C)NC(=O)[C@H](Cc1ccccc1)NC(=O)[C@H](CCC(N)=O)NC(=O)/C=C/C(=O)NCC(=O)NCC(=O)N[C@@H](Cc1ccccc1)C(=O)O)C(N)=O (HELM PEPTIDE1{[O=C(/C=C/C(=O)[*:2])NCC(=O)NCC(=O)N[C@@H](Cc1ccccc1)C(=O)O].Q.F.A.V.[am]}$$$$V2.0)	54%	41%
CC(C)C[C@H](NC(=O)[C@H](Cc1ccccc1)NC(=O)[C@H](CCC(N)=O)NC(=O)/C=C/C(=O)NCC(=O)NCC(=O)N[C@@H](Cc1ccccc1)C(=O)O)C(=O)N[C@H](C(N)=O)C(C)C (HELM PEPTIDE1{[O=C(/C=C/C(=O)[*:2])NCC(=O)NCC(=O)N[C@@H](Cc1ccccc1)C(=O)O].Q.F.L.V.[am]}$$$$V2.0)	62%	57%
CC(C)[C@H](NC(=O)[C@@H](NC(=O)[C@H](Cc1ccccc1)NC(=O)[C@H](CCC(N)=O)NC(=O)/C=C/C(=O)NCC(=O)NCC(=O)N[C@@H](Cc1ccccc1)C(=O)O)C(C)C)C(N)=O (HELM PEPTIDE1{[O=C(/C=C/C(=O)[*:2])NCC(=O)NCC(=O)N[C@@H](Cc1ccccc1)C(=O)O].Q.F.V.V.[am]}$$$$V2.0)	51%	42%
CC[C@H](C)[C@H](NC(=O)[C@H](CCC(N)=O)NC(=O)/C=C/C(=O)NCC(=O)NCC(=O)N[C@@H](Cc1ccccc1)C(=O)O)C(=O)N[C@@H](C)C(=O)N[C@H](C(N)=O)C(C)C (HELM PEPTIDE1{[O=C(/C=C/C(=O)[*:2])NCC(=O)NCC(=O)N[C@@H](Cc1ccccc1)C(=O)O].Q.I.A.V.[am]}$$$$V2.0)	38%	38%
CC[C@H](C)[C@H](NC(=O)[C@H](CCC(N)=O)NC(=O)/C=C/C(=O)NCC(=O)NCC(=O)N[C@@H](Cc1ccccc1)C(=O)O)C(=O)N[C@@H](CC(C)C)C(=O)N[C@H](C(N)=O)C(C)C (HELM PEPTIDE1{[O=C(/C=C/C(=O)[*:2])NCC(=O)NCC(=O)N[C@@H](Cc1ccccc1)C(=O)O].Q.I.L.V.[am]}$$$$V2.0)	44%	52%
CC[C@H](C)[C@H](NC(=O)[C@H](CCC(N)=O)NC(=O)/C=C/C(=O)NCC(=O)NCC(=O)N[C@@H](Cc1ccccc1)C(=O)O)C(=O)N[C@H](C(=O)N[C@H](C(N)=O)C(C)C)C(C)C (HELM PEPTIDE1{[O=C(/C=C/C(=O)[*:2])NCC(=O)NCC(=O)N[C@@H](Cc1ccccc1)C(=O)O].Q.I.V.V.[am]}$$$$V2.0)	30%	37%
CC(C)C[C@H](NC(=O)[C@H](CCC(N)=O)NC(=O)/C=C/C(=O)NCC(=O)NCC(=O)N[C@@H](Cc1ccccc1)C(=O)O)C(=O)N[C@@H](C)C(=O)N[C@H](C(N)=O)C(C)C (HELM PEPTIDE1{[O=C(/C=C/C(=O)[*:2])NCC(=O)NCC(=O)N[C@@H](Cc1ccccc1)C(=O)O].Q.L.A.V.[am]}$$$$V2.0)	40%	38%
CC(C)C[C@H](NC(=O)[C@H](CCC(N)=O)NC(=O)/C=C/C(=O)NCC(=O)NCC(=O)N[C@@H](Cc1ccccc1)C(=O)O)C(=O)N[C@@H](CC(C)C)C(=O)N[C@H](C(N)=O)C(C)C (HELM PEPTIDE1{[O=C(/C=C/C(=O)[*:2])NCC(=O)NCC(=O)N[C@@H](Cc1ccccc1)C(=O)O].Q.L.L.V.[am]}$$$$V2.0)	42%	69%
CC(C)C[C@H](NC(=O)[C@H](CCC(N)=O)NC(=O)/C=C/C(=O)NCC(=O)NCC(=O)N[C@@H](Cc1ccccc1)C(=O)O)C(=O)N[C@H](C(=O)N[C@H](C(N)=O)C(C)C)C(C)C (HELM PEPTIDE1{[O=C(/C=C/C(=O)[*:2])NCC(=O)NCC(=O)N[C@@H](Cc1ccccc1)C(=O)O].Q.L.V.V.[am]}$$$$V2.0)	54%	54%
CC(C)[C@H](NC(=O)[C@H](C)NC(=O)[C@@H](NC(=O)[C@H](CCC(N)=O)NC(=O)/C=C/C(=O)NCC(=O)NCC(=O)N[C@@H](Cc1ccccc1)C(=O)O)C1CCCCC1)C(N)=O (HELM PEPTIDE1{[O=C(/C=C/C(=O)[*:2])NCC(=O)NCC(=O)N[C@@H](Cc1ccccc1)C(=O)O].Q.[O=C([C@@H](N[*:1])C1CCCCC1)[*:2]].A.V.[am]}$$$$V2.0)	40%	31%
CC(C)C[C@H](NC(=O)[C@@H](NC(=O)[C@H](CCC(N)=O)NC(=O)/C=C/C(=O)NCC(=O)NCC(=O)N[C@@H](Cc1ccccc1)C(=O)O)C1CCCCC1)C(=O)N[C@H](C(N)=O)C(C)C (HELM PEPTIDE1{[O=C(/C=C/C(=O)[*:2])NCC(=O)NCC(=O)N[C@@H](Cc1ccccc1)C(=O)O].Q.[O=C([C@@H](N[*:1])C1CCCCC1)[*:2]].L.V.[am]}$$$$V2.0)	45%	71%
CC(C)[C@H](NC(=O)[C@H](C)NC(=O)[C@@H](NC(=O)[C@H](CCC(N)=O)NC(=O)/C=C/C(=O)NCC(=O)NCC(=O)N[C@@H](Cc1ccccc1)C(=O)O)c1ccccc1)C(N)=O (HELM PEPTIDE1{[O=C(/C=C/C(=O)[*:2])NCC(=O)NCC(=O)N[C@@H](Cc1ccccc1)C(=O)O].Q.[Phg].A.V.[am]}$$$$V2.0)	34%	17%
CC(C)C[C@H](NC(=O)[C@@H](NC(=O)[C@H](CCC(N)=O)NC(=O)/C=C/C(=O)NCC(=O)NCC(=O)N[C@@H](Cc1ccccc1)C(=O)O)c1ccccc1)C(=O)N[C@H](C(N)=O)C(C)C (HELM PEPTIDE1{[O=C(/C=C/C(=O)[*:2])NCC(=O)NCC(=O)N[C@@H](Cc1ccccc1)C(=O)O].Q.[Phg].L.V.[am]}$$$$V2.0)	50%	62%
CC(C)[C@H](NC(=O)[C@@H](NC(=O)[C@@H](NC(=O)[C@H](CCC(N)=O)NC(=O)/C=C/C(=O)NCC(=O)NCC(=O)N[C@@H](Cc1ccccc1)C(=O)O)c1ccccc1)C(C)C)C(N)=O (HELM PEPTIDE1{[O=C(/C=C/C(=O)[*:2])NCC(=O)NCC(=O)N[C@@H](Cc1ccccc1)C(=O)O].Q.[Phg].V.V.[am]}$$$$V2.0)	63%	45%
CC(=O)NC[C@H](NC(=O)/C=C/C(=O)NCC(=O)NCC(=O)N[C@@H](Cc1ccccc1)C(=O)O)C(=O)N[C@@H](Cc1ccccc1)C(=O)N[C@@H](C)C(=O)N[C@H](C(N)=O)C(C)C (HELM PEPTIDE1{[O=C(/C=C/C(=O)[*:2])NCC(=O)NCC(=O)N[C@@H](Cc1ccccc1)C(=O)O].[O=C([C@H](CN[*:3])N[*:1])[*:2]].F.A.V.[am]}|PEPTIDE2{[ac]}$PEPTIDE1,PEPTIDE2,2:R3-1:R2$$$V2.0)	45%	15%
CC(=O)NC[C@H](NC(=O)/C=C/C(=O)NCC(=O)NCC(=O)N[C@@H](Cc1ccccc1)C(=O)O)C(=O)N[C@@H](Cc1ccccc1)C(=O)N[C@@H](CC(C)C)C(=O)N[C@H](C(N)=O)C(C)C (HELM PEPTIDE1{[O=C(/C=C/C(=O)[*:2])NCC(=O)NCC(=O)N[C@@H](Cc1ccccc1)C(=O)O].[O=C([C@H](CN[*:3])N[*:1])[*:2]].F.L.V.[am]}|PEPTIDE2{[ac]}$PEPTIDE1,PEPTIDE2,2:R3-1:R2$$$V2.0)	59%	51%
CC(=O)NC[C@H](NC(=O)/C=C/C(=O)NCC(=O)NCC(=O)N[C@@H](Cc1ccccc1)C(=O)O)C(=O)N[C@@H](Cc1ccccc1)C(=O)N[C@H](C(=O)N[C@H](C(N)=O)C(C)C)C(C)C (HELM PEPTIDE1{[O=C(/C=C/C(=O)[*:2])NCC(=O)NCC(=O)N[C@@H](Cc1ccccc1)C(=O)O].[O=C([C@H](CN[*:3])N[*:1])[*:2]].F.V.V.[am]}|PEPTIDE2{[ac]}$PEPTIDE1,PEPTIDE2,2:R3-1:R2$$$V2.0)	46%	61%
CC[C@H](C)[C@H](NC(=O)[C@H](CNC(C)=O)NC(=O)/C=C/C(=O)NCC(=O)NCC(=O)N[C@@H](Cc1ccccc1)C(=O)O)C(=O)N[C@@H](C)C(=O)N[C@H](C(N)=O)C(C)C (HELM PEPTIDE1{[O=C(/C=C/C(=O)[*:2])NCC(=O)NCC(=O)N[C@@H](Cc1ccccc1)C(=O)O].[O=C([C@H](CN[*:3])N[*:1])[*:2]].I.A.V.[am]}|PEPTIDE2{[ac]}$PEPTIDE1,PEPTIDE2,2:R3-1:R2$$$V2.0)	29%	29%
CC[C@H](C)[C@H](NC(=O)[C@H](CNC(C)=O)NC(=O)/C=C/C(=O)NCC(=O)NCC(=O)N[C@@H](Cc1ccccc1)C(=O)O)C(=O)N[C@@H](CC(C)C)C(=O)N[C@H](C(N)=O)C(C)C (HELM PEPTIDE1{[O=C(/C=C/C(=O)[*:2])NCC(=O)NCC(=O)N[C@@H](Cc1ccccc1)C(=O)O].[O=C([C@H](CN[*:3])N[*:1])[*:2]].I.L.V.[am]}|PEPTIDE2{[ac]}$PEPTIDE1,PEPTIDE2,2:R3-1:R2$$$V2.0)	33%	60%
CC[C@H](C)[C@H](NC(=O)[C@H](CNC(C)=O)NC(=O)/C=C/C(=O)NCC(=O)NCC(=O)N[C@@H](Cc1ccccc1)C(=O)O)C(=O)N[C@H](C(=O)N[C@H](C(N)=O)C(C)C)C(C)C (HELM PEPTIDE1{[O=C(/C=C/C(=O)[*:2])NCC(=O)NCC(=O)N[C@@H](Cc1ccccc1)C(=O)O].[O=C([C@H](CN[*:3])N[*:1])[*:2]].I.V.V.[am]}|PEPTIDE2{[ac]}$PEPTIDE1,PEPTIDE2,2:R3-1:R2$$$V2.0)	28%	41%
CC(=O)NC[C@H](NC(=O)/C=C/C(=O)NCC(=O)NCC(=O)N[C@@H](Cc1ccccc1)C(=O)O)C(=O)N[C@@H](CC(C)C)C(=O)N[C@H](C(=O)N[C@H](C(N)=O)C(C)C)C(C)C (HELM PEPTIDE1{[O=C(/C=C/C(=O)[*:2])NCC(=O)NCC(=O)N[C@@H](Cc1ccccc1)C(=O)O].[O=C([C@H](CN[*:3])N[*:1])[*:2]].L.V.V.[am]}|PEPTIDE2{[ac]}$PEPTIDE1,PEPTIDE2,2:R3-1:R2$$$V2.0)	41%	54%
CC(=O)NC[C@H](NC(=O)/C=C/C(=O)NCC(=O)NCC(=O)N[C@@H](Cc1ccccc1)C(=O)O)C(=O)N[C@H](C(=O)N[C@@H](C)C(=O)N[C@H](C(N)=O)C(C)C)c1ccccc1 (HELM PEPTIDE1{[O=C(/C=C/C(=O)[*:2])NCC(=O)NCC(=O)N[C@@H](Cc1ccccc1)C(=O)O].[O=C([C@H](CN[*:3])N[*:1])[*:2]].[Phg].A.V.[am]}|PEPTIDE2{[ac]}$PEPTIDE1,PEPTIDE2,2:R3-1:R2$$$V2.0)	37%	36%
